Reference: ChEMBL document CHEMBL1132346, “New type of febrifugine analogues, bearing a quinolizidine moiety, show potent antimalarial activity against Plasmodium malaria parasite” (J Med Chem, 1999)
Where “and” joins values, the source holds several entries; their conditions need not be identical. Equal values may be shown once.

Assays:
FM3A = assay: Compound was tested for cytotoxicity against FM3A mouse mammary cells.; assay type: functional, cell-based
[1] = Selectivity is the ratio of antimalarial activity and cytotoxicity; assay type: functional
In short: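 Ratio of antimalarial activity to cytotoxicity, with cytotoxicity measured against FM3A mouse mammary cells.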

Plasmodium falciparum [2] = assay: In vitro antimalarial activity against chloroquine-resistant Plasmodium falciparum K1; assay type: functional, organism-based
Plasmodium falciparum [3] = assay: In vitro antimalarial activity against chloroquine-sensitive Plasmodium falciparum FCR3; assay type: functional, organism-based
Mus musculus [4] = assay: Compound was tested for antimalarial activity against mice (Mus musculus) malaria parasite Plasmodium berghei in vivo and the samples were administarted intraperitoneally.; assay type: functional; conditions: for ED50: ip
Plasmodium berghei = assay: In vivo antimalarial activity against Plasmodium berghei infected mice (Mus musculus) by intraperitoneal dose; assay type: functional
Mus musculus [5] = assay: Compound was tested for antimalarial activity against mice (Mus musculus) malaria parasite Plasmodium berghei in vivo mice (Mus musculus) and the samples were administarted intraperitoneally.; assay type: functional

| Compound | EC50 (FM3A) [nM] | Selectivity [1] | EC50 (Plasmodium falciparum [2]) [nM] | EC50 (Plasmodium falciparum [3]) [nM] | ED50 (Mus musculus [4]) [µmol/kg] | ED90 (Mus musculus [4]) [µM/kg] | ED90 (Plasmodium berghei) [µM/kg] | ED50 (Plasmodium berghei; ip) [µmol/kg] | ED90 (Mus musculus [5]) [µM/kg] |
| --- | --- | --- | --- | --- | --- | --- | --- | --- | --- |
| CC1(C)[C@H](n2cnc3ccccc3c2=O)C(=O)C[C@H]2[C@@H](O)CCCN21 | 2400 | 857 and 571 | 4.2 | 2.8 | 76 |  |  |  |  |
| CC1(C)[C@@H](n2cnc3ccccc3c2=O)C(=O)C[C@@H]2[C@@H](O)CCCN21 | 380 | 238 and 127 | 3 | 1.6 | 7.3 | 19.4 |  |  |  |
| O=C(C[C@@H]1NCCC[C@H]1O)Cn1cnc2ccccc2c1=O (single isomer, unassigned) [FEBRIFUGINE] | 170 | 243 and 142 | 1.2 | 0.7 | 1 | 5 |  |  |  |
| C[C@@H]1CC[C@H]2[C@@H](C)C(=O)O[C@@H]3O[C@@]4(C)CC[C@@H]1[C@]32OO4 [ARTEMISININ] |  |  |  |  |  |  | 46 | 17.7 |  |
| CCN(CC)CCCC(C)Nc1ccnc2cc(Cl)ccc12 (centres undefined) [CHLOROQUINE] | 32000 |  | 130 | 18 | 4.7 | 9.4 |  |  |  |
| O=c1c2ccccc2ncn1CC1(O)C[C@@H]2NCCC[C@@H]2O1 (some centres undefined) [ISOFEBRIFUGINE] | 180 | 53 and 100 | 1.8 | 3.4 |  |  |  |  | 5 |
